Data on seven compounds can be found in PubChem BioAssay.

The source made the active and inactive calls.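 Rule for the calls, unless noted: active = fluorescence slope higher than the sample average by over 3 SD (cut at about -0.22 in these data, passing the limit was not always enough); inactive = the rest.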

Assay [1] is described as follows: inhibitors of TNFa-induced NFkB p65 translocation, primary screen, imaging, HUVEC, MLSMR starter and 10KST1 sets (AID 438;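 active = inhibition above 20% together with a positive visual image hit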;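 note: compound added about 3h40 before a 20 min TNFalpha stimulation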;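 for inhibition: signal is the nuclear over cytoplasmic p65 intensity ratio per well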). The following applies: HUVEC TNFa-induced p65 nuclear translocation; cell count: measured here: nuclei count (cytotoxicity indicator), at 2.08 µM; inhibition: at 2 µM, stronger effect = higher value, 0% TNFa-plus-vehicle, 100% no-TNFa wells.
Assay [2] in a line: endothelial E-selectin expression blockers – imaging, HUVEC, immunofluorescence, MLSMR starter and 10KST1 sets, primary screen (AID 487;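 active = visually confirmed hit in the image check and inhibition above 20%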;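 for inhibition: signal is fraction of cell area covered by stained E-selectin grains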;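 for nuclei count: 100% = median nuclei count of all wells on the same plate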). The following applies: HUVEC TNFalpha-induced E-selectin immunofluorescence imaging, at 2 µM; inhibition: stronger effect = higher value; nuclei count: measured here: cell number, toxicity.
A short description of assay [3]: Primary imaging screen for DUSP6 inhibitors that restore phospho-Erk in transfected HeLa cells, chemical complementation (AID 609;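 active = compounds giving at least 50% inhibition in the cell-based MKP-3 phosphatase rescue imaging test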;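 for inhibition: phospho-Erk level distribution per well compared with pooled transfected vehicle control wells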). The following applies: HeLa MKP-3 transfected, phospho-Erk imaging KS statistic, at 10 µM, cells stimulated with TPA for 15 min.
Assay [4] has as its target Dual specificity protein phosphatase 6 (Homo sapiens) (UniProt Q16828). The assay is described as above. As to conditions: HeLa MKP-3 transfected, phospho-Erk imaging KS statistic; at 10 µM; stronger effect = higher value; cells stimulated with TPA for 15 min.
Assay [5] addresses Voltage-gated potassium channel subunit beta-2 (Rattus norvegicus) (UniProt P62483). Kind of assay: inhibitors of rat Kvbeta2 reductase activity – biochemical, NADPH fluorescence, primary screen (AID 622).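 Note: slope of raw intensity against log time taken from 70 to 1610 s.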 The following applies: recombinant KvBeta, 4-cyanobenzaldehyde reduction, at 10 µM, stronger effect = higher value.
Assay [6] has the same target. The experiment in a line: enhancers of rat Kvbeta2 NADPH turnover – biochemical, NADPH fluorescence, primary screen (AID 623;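 active = NADPH fluorescence slope more negative than the mean of all samples by about 3 SD, 99.7% confidence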;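 note: fluorescence intensity change per second fitted from 20 to 320 s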). As to conditions: Recombinant KvBeta, NADPH fluorescence decrease slope, 10 min; at 10 µM; stronger effect = lower value.
Assay [7] has as its target Alpha-2C adrenergic receptor (Homo sapiens) (UniProt P18825). The experiment in a line: compounds altering alpha2C-coupled GIRK flux – cell-based, HEK293 alpha2C/GIRK1/2, thallium flux, primary screen (AID 624;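 active = fluorescence slope after compound addition differing from the mean of all screened samples at 99.7% confidence, in either direction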;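 note: slope of fluorescence ratio to pre-addition baseline per second over 15 to 24 s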). As to conditions: thallium flux BTC fluorescence, at 10 µM, actives lie on both sides.
Assay [8] is described as follows: inhibitors of larval lipid processing in zebrafish, primary screen, whole organism, PED6 fluorescence, gall bladder and intestine (AID 686;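 active = a full or partial loss of lipid-probe fluorescence in the fish gall bladder, intestine or both, judged by eye; inactive = no fluorescence loss, or compound toxic to the fish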;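 note: larvae 5 to 7 days old with five fish per well; signal comes from phospholipase A2 cleavage of quenched PED6 carried via bile; overnight exposure to compound and PED6 before scoring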). The following applies: Zebrafish larvae PED6 lipid processing, fluorescence scoring; screened at 20 µM (by protocol). Summed up: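 Test system – live zebrafish larvae aged 5-7 days, whole organism · Buffer or medium – E3 fish medium · Reagent – quenched phospholipase substrate PED6, 100 nM final, ingested by larvae · Doses – 20 µM single dose · Incubation – overnight compound and PED6 incubation · Technique – visual fluorescence microscopy scoring of gall bladder, gut · Read-out basis – visual per-well fluorescence inhibition score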

The nature of assay [9]: loss of swimming-algae plug formation – whole organism, Chlamydomonas reinhardtii, WT vs cilia-less mutant, absorbance, 96-well, primary screen (AID 463189;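 active = inhibition at or above 50% relative to wild type and mutant plate controls; inactive = inhibition below 50%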;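 note: 0% = wild type cc124 cells in DMSO and 100% = ciliumless bld1 mutant cells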). As to conditions: Chlamydomonas reinhardtii gravitaxis, OD600 absorbance, 2 days; at 10 µM; stronger effect = higher value.
Setting [10] is: measured here: cell density z-score.
Setting [11] is: measured here: nuclear c-Myc green intensity z-score.
The mark [12] stands for this setting: measured here: nuclear pErk red intensity z-score, stronger effect = higher value.

Dual specificity protein phosphatase 6 (Homo sapiens), sequence (Q16828 whole entry, looked up): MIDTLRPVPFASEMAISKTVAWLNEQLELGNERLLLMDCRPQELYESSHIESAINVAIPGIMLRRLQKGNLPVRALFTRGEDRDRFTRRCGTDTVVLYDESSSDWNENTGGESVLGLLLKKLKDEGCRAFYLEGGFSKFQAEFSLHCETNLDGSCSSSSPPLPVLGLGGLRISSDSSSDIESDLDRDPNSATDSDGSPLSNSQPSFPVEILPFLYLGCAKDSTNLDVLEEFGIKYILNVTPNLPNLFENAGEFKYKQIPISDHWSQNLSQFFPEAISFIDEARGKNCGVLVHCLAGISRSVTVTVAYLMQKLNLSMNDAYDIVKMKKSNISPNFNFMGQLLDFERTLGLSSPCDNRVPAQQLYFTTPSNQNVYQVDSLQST
Alpha-2C adrenergic receptor (Homo sapiens), sequence (P18825 whole entry, looked up): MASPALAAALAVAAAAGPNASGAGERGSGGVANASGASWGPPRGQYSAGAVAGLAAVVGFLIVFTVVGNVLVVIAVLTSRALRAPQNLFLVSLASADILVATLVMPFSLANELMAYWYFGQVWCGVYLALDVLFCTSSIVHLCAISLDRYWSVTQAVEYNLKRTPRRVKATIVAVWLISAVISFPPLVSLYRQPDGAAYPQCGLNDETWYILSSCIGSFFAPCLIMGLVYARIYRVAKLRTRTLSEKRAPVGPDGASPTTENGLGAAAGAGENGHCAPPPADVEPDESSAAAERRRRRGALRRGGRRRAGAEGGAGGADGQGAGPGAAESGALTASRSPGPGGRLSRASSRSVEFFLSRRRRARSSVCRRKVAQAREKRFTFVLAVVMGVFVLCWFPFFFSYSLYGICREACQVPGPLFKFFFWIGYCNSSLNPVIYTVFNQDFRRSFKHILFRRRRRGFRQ
Voltage-gated potassium channel subunit beta-2 (Rattus norvegicus), sequence (P62483 whole entry, looked up): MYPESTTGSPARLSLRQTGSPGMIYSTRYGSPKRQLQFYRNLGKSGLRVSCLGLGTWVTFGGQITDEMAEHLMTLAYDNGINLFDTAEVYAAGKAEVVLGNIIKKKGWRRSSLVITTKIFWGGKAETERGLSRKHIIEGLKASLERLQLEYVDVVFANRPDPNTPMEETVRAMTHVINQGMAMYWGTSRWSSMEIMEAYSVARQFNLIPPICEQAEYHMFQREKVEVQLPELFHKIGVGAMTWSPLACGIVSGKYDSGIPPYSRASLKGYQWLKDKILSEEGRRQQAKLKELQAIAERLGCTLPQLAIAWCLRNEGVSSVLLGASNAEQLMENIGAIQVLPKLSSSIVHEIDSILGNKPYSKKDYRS

For orientation: inhibition means the change of the read-out against control, counted positive when it falls. As for `N#CCCSCc1ccc(OCC(=O)O)cc1`, the cell count in [1] was determined as 547. The inhibition is -22.2% (inactive) in assay [1], -141% (inactive) in assay [2], 5.95% (inactive) in assay [4] and 2.45% (inactive) in [9]. The compound further returned a nuclei count in [2] of 138%. Further, the z-score in [3] (setting [10]) is 0.922; in assay [3] (setting [11]), -1.08; in assay [3] (setting [12]), 0.0284. Besides, the fluorescence slope in assay [5] is -0.488 (inactive). Also, the NADPH fluorescence slope in assay [6] is -9.2e-05 (inactive). Further, the slope in assay [7] is 0.00635 (inactive). Moreover, the outcome in assay [8] was inactive.

Consider `CCC1(C)Cc2c(C#N)c(N)sc(=S)c2CO1` (stereo unspecified), for which the cell count in assay [1] is 505. Moreover, the inhibition in assay [1] was -3.2% (inactive); in assay [2], -128% (inactive); in [4], -14% (inactive); in assay [9] it was 28.8% (inactive). This compound also came in with a nuclei count in assay [2] of 140%. For the same compound, the z-score in [3] (setting [10]) was 0.126; in assay [3] (setting [11]), 0.287; in [3] (setting [12]), -0.524. In addition, the fluorescence slope in [5] is -0.501 (inactive). Also, the NADPH fluorescence slope in assay [6] was -2.4e-05 (inactive). In addition, in assay [7], the slope was 0.00206 (inactive). In addition, in assay [8], the compound was called inactive.

Regarding `CN1CCc2c(sc3c2C(=O)NC(c2ccco2)N3)C1` (stereo unspecified), the cell count in assay [1] was found to be 554. The inhibition in assay [1] is -12% (inactive); in assay [2], -9.3% (inactive); in [4] it was 4.72% (inactive); in assay [9] it was 7.66% (inactive). For the same compound, the nuclei count in assay [2] was found to be 170%. Further, the z-score is -0.0126 in assay [3] (setting [10]), -0.484 in assay [3] (setting [11]) and 0.477 in assay [3] (setting [12]). For the same compound, the fluorescence slope in assay [5] was -0.43 (inactive). In addition, the NADPH fluorescence slope in assay [6] is -3.1e-06 (inactive). In addition, the slope in assay [7] is 0.00594 (inactive). The compound was classed as inactive in [8].

For the compound `CC(C(=O)N1CCCCC1)N1C(=O)c2ccccc2C1=O` (stereo unspecified), in assay [1], the cell count was determined as 352. For the same compound, the inhibition in assay [1] was -17.2% (inactive); in [2], -54% (inactive); in assay [4], 17.5% (inactive); in assay [9] it was 10.7% (inactive). Besides, in assay [2], the nuclei count turned out to be 122%. Moreover, the z-score in assay [3] (setting [10]) is 2.3; in assay [3] (setting [11]), -0.711; in [3] (setting [12]), -0.781. Besides, in [5], the fluorescence slope was -0.452 (inactive). For the same compound, in assay [6], the NADPH fluorescence slope is -0.000116 (inactive). Further, the slope in assay [7] was 0.00537 (inactive). Moreover, the outcome in assay [8] was inactive.

In the case of `C=CCNc1nc(-c2ccc(O)c(C(N)=O)c2)cs1`, in [1], the cell count amounted to 651. In addition, the inhibition in assay [1] is -7.7% (inactive); in [2] it was -37.4% (inactive); in assay [4] it was 7.48% (inactive); in assay [9], 22.9% (inactive). In addition, the nuclei count in assay [2] came to 154%. The z-score in assay [3] (setting [10]) was 1.4; in [3] (setting [11]), -1.92; in assay [3] (setting [12]), 0.332. For the same compound, in assay [5], the fluorescence slope was -0.465 (inactive). In assay [6], the NADPH fluorescence slope is -0.000295 (inactive). The slope in assay [7] was 0.00459 (inactive). In addition, the compound was classed as inactive in assay [8].

For the compound `COc1ccc(N2C(=O)CN=C2Nc2nc(C)cc(C)n2)cc1`, the cell count in assay [1] was determined as 570. In addition, the inhibition in assay [1] was -16.6% (inactive); in [2], -179% (inactive); in assay [4] it was 1.98% (inactive); in assay [9], 0.296% (inactive). In addition, the nuclei count in assay [2] is 144%. In addition, the z-score is 1.15 in assay [3] (setting [10]), -0.727 in assay [3] (setting [11]) and 0.0405 in [3] (setting [12]). Further, the fluorescence slope in assay [5] was -0.509 (inactive). Moreover, the NADPH fluorescence slope in assay [6] was -6.2e-05 (inactive). In addition, the slope in [7] was 0.00444 (inactive). Moreover, the call in assay [8] was inactive.

As to `Nc1c(Br)cc2oc(-c3ccccc3)nc2c1Br`, in [1], the cell count worked out at 539. The inhibition in assay [1] was -3.4% (inactive); in assay [2], -23.5% (inactive); in assay [4] it was 6.51% (inactive); in assay [9], -9.35% (inactive). Moreover, the nuclei count in [2] was 119%. Further, the figures for the z-score in assay [3] (setting [10]), in [3] (setting [11]) and in assay [3] (setting [12]) were -0.358, -0.383 and -0.387, respectively. Besides, the fluorescence slope in [5] was -0.482 (inactive). Besides, the NADPH fluorescence slope in assay [6] is -6.5e-05 (inactive). Also, the slope in assay [7] was 0.00567 (inactive). Besides, in assay [8], the outcome was inactive.
